Here are results for 25 compounds from ChEMBL document CHEMBL3734651, “Synthesis of dihydropyrimidine α,γ-diketobutanoic acid derivatives targeting HIV integrase” (Eur J Med Chem, 2015).

Each structure is given as a SMILES string.

Series [1] deals with T1, Human immunodeficiency virus type 1 integrase (Human immunodeficiency virus 1, UniProt Q7ZJM1). Briefly: Inhibition of recombinant HIV-1 integrase stand transfer activity expressed in Escherichia coli BL21(DE3) cells using 32P-labeled DNA substrate after 1 hr by densitometric analysis.
In series [2] the target is T1, Human immunodeficiency virus type 1 integrase. Briefly: Inhibition of recombinant HIV-1 integrase 3'-processing activity expressed in Escherichia coli BL21(DE3) cells using 32P-labeled DNA substrate after 1 hr by densitometric analysis. In a few lines:
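Reaction run 1 h at 37 °C, then stopped with an equal volume of formamide loading buffer containing 1% SDS, 0.25% bromophenol blue and xylene cyanol. Products resolved on 16% denaturing polyacrylamide sequencing gels; dried gels imaged. Value reported as the concentration giving 50% inhibition.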

Series [3] in a line: (§1) Cytotoxicity against human PBMC assessed as reduction in cell growth incubated for 5 days by CellTiter 96 AQueous One Solution cell proliferation assay. It is filed as cell-based. The note with it: PBMC (peripheral blood mononuclear cells).
Series [4] can be described thus: (§2) Cytotoxicity against African green monkey Vero cells assessed as reduction in cell growth incubated for 5 days by CellTiter 96 AQueous One Solution cell proliferation assay. In kind it is cell-based. The note with it: chlorocebus sabaeus, Vero cells.
Series [5] deals with Human immunodeficiency virus 1. Briefly: Antiviral activity against HIV1 infected in human peripheral blood mononuclear cells assessed as inhibition of reverse transcriptase activity incubated for 6 days. It is filed as functional, organism-based. Conditions: Human immunodeficiency virus 1, 144 h.
Series [6] can be described thus: (§3) Cytotoxicity against human CEM cells assessed as reduction in cell growth incubated for 5 days by CellTiter 96 AQueous One Solution cell proliferation assay. In kind it is cell-based, CCRF-CEM. The note with it: CEM (CCRF-CEM) cells.
The next series deals with PBMC. The description is as §1. Conditions: pbmc, 120 h. In kind it is cell-based.
For another series, the system named is Vero. The series is described as §2. Conditions: chlorocebus sabaeus, vero, 120 h. It is filed as cell-based.
In the next series the test system is CCRF-CEM. The series is described as §3. In kind it is cell-based. Conditions: ccrf-cem, 120 h.

T1 sequence (Q7ZJM1 whole entry): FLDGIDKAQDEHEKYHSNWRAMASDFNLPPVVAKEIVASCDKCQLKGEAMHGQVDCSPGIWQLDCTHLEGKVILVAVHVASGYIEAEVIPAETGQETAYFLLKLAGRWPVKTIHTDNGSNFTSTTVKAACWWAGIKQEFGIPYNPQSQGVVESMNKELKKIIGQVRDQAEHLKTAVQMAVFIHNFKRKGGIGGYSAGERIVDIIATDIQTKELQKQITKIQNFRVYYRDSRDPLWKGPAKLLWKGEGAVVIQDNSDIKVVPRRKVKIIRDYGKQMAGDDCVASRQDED

Usually IC50 stands for the concentration that inhibits the measured activity by half. Consider `CCOC(=O)c1c(-c2ccccc2)nc(=O)n(Cc2ccc(C(=O)/C=C(\O)C(=O)O)cc2)c1C`, for which the IC50 in series [1] is 2.4 µM; in series [2] it was above 111 µM.

Turning to `CCOC(=O)c1c(-c2ccc(F)cc2)nc(=O)n(Cc2ccc(C(=O)/C=C(\O)C(=O)O)cc2)c1-c1ccccc1`, the results for the IC50 in series [1] and in [2] were 2.4 µM and 16.6 µM, respectively.

As to `CCOC(=O)c1c(-c2ccc(F)cc2)nc(=O)n(Cc2ccc(C(=O)/C=C(\O)C(=O)O)cc2)c1C(C)C`, the figures for the IC50 in series [1] and in series [2] were 3.6 µM and 40 µM, respectively.

What is called CC50 is the concentration giving 50% cytotoxicity. Broadly, the EC50 is the midpoint of the concentration-response curve. For `CCOC(=O)c1c(-c2ccc(OC)cc2)nc(=O)n(Cc2ccc(C(=O)/C=C(\O)C(=O)OC(C)C)cc2)c1-c1ccccc1`, the CC50 at 120 h in series [3] was above 100 µM; in series [4], above 100 µM; in series [6], 25.3 µM. In series [5], the EC50 was 80.6 µM.

Regarding `CCOC(=O)c1c(-c2ccccc2)nc(SCc2ccc(C(=O)/C=C(\O)C(=O)O)cc2)nc1-c1ccc(F)cc1`, the figures for the IC50 in [1] and in [2] were 2.8 µM and 22 µM, respectively.

On to `CCOC(=O)c1c(-c2ccccc2)nc(SCc2ccc(C(=O)/C=C(\O)C(=O)O)cc2)nc1-c1ccc(OC)cc1`, for which the IC50 is 1.2 µM in [1] and 23 µM in [2].

Take `CCOC(=O)c1c(-c2ccccc2)nc(=O)n(Cc2ccc(C(=O)/C=C(\O)C(=O)O)cc2)c1-c1ccccc1`: the IC50 in series [1] was determined as 2 µM; in series [2], 18.4 µM.

As for `CCOC(=O)c1c(Cc2ccccc2)nc(=O)n(Cc2ccc(C(=O)/C=C(\O)C(=O)OC(C)C)cc2)c1C`, the CC50 in the series with PBMC came to 77 µM; in the series on Vero, 32.9 µM; with CCRF-CEM, 7.3 µM. Moreover, the EC50 in series [5] is 17.2 µM.

For `CCOC(=O)c1c(-c2ccc(F)cc2)nc(=O)n(Cc2ccc(C(=O)/C=C(\O)C(=O)O)cc2)c1C`, the IC50 in series [1] stood at 1.3 µM; in series [2], 17.4 µM.

For the compound `CCOC(=O)c1c(-c2ccccc2)nc(=O)n(Cc2ccc(C(=O)/C=C(\O)C(=O)O)cc2)c1C(C)C`, the IC50 in series [1] amounted to 2.3 µM; in series [2] it was 37.5 µM.

With `CCOC(=O)c1c(-c2ccccc2)nc(SCc2ccc(C(=O)/C=C(\O)C(=O)O)cc2)nc1-c1ccccc1`, the IC50 in series [1] was 6.1 µM; in [2], 30 µM.

Take `CCOC(=O)c1c(CC)nc(SCc2ccc(C(=O)/C=C(\O)C(=O)O)cc2)nc1-c1ccc(OC)cc1`: the IC50 in series [1] worked out at 2.27 µM; in series [2], 30.7 µM.

Take `CCOC(=O)c1c(CC)nc(SCc2ccc(C(=O)/C=C(\O)C(=O)O)cc2)nc1-c1ccc(F)cc1`: the IC50 in series [1] turned out to be 0.92 µM; in [2] it was 29.3 µM.

`CCOC(=O)c1c(-c2ccc(OC)cc2)nc(=O)n(Cc2ccc(C(=O)/C=C(\O)C(=O)O)cc2)c1CC`: the IC50 in series [1] worked out at 5.6 µM; in series [2] it was 72 µM.

On to `CCOC(=O)c1c(CC)nc(SCc2ccc(C(=O)/C=C(\O)C(=O)O)cc2)nc1-c1ccccc1`, for which the values for the IC50 in series [1] and in series [2] were 2.23 µM and 21.1 µM, respectively.

For `CCOC(=O)c1c(-c2ccc(F)cc2)nc(=O)n(Cc2ccc(C(=O)/C=C(\O)C(=O)O)cc2)c1CC`, the IC50 in [1] was determined as 1.1 µM; in series [2] it was 35 µM.

As to `CCOC(=O)c1c(-c2cc(C)cc(C)c2)nc(=O)n(Cc2ccc(C(=O)/C=C(\O)C(=O)O)cc2)c1-c1ccccc1`, the IC50 in [1] is 1.3 µM; in [2] it was 16.3 µM.

In the case of `CCOC(=O)c1c(-c2ccccc2)nc(=O)n(Cc2ccc(C(=O)/C=C(\O)C(=O)O)cc2)c1CC`, the IC50 in [1] was found to be 0.64 µM; in series [2], 19.1 µM.

As for `CCOC(=O)c1c(-c2ccc(OC)cc2)nc(=O)n(Cc2ccc(C(=O)/C=C(\O)C(=O)O)cc2)c1-c1ccccc1`, the IC50 in [1] came to 1.9 µM; in [2], 17.2 µM.

Regarding `CCOC(=O)c1c(Cc2ccccc2)nc(=O)n(Cc2ccc(C(=O)/C=C(\O)C(=O)O)cc2)c1C`, the IC50 in series [1] worked out at 0.19 µM; in series [2], 16.9 µM.

Take `CCOC(=O)c1c(CC)nc(SCc2ccc(C(=O)/C=C(\O)C(=O)OC(C)C)cc2)nc1-c1ccc(F)cc1`: the CC50 stood at 43.2 µM with PBMC, 39.5 µM in the series with Vero and 5.2 µM with CCRF-CEM. Further, the EC50 in [5] amounted to 25.6 µM.

On to `CCOC(=O)c1c(-c2ccccc2)nc(=O)n(Cc2ccc(Cc3cccc(C(=O)/C=C(\O)C(=O)OC(C)C)c3)cc2)c1CC`, for which the CC50 at 120 h is 47.6 µM in series [3], above 100 µM in series [4] and 8.9 µM in [6]. Further, the EC50 in series [5] worked out at 36.8 µM.

`CCOC(=O)c1c(-c2ccccc2)nc(=O)n(Cc2ccc(C(=O)/C=C(\O)C(=O)OC(C)C)cc2)c1CC`: the results for the CC50 with PBMC, with Vero and in the series on CCRF-CEM were above 100 µM, above 100 µM and 21.4 µM, respectively. Moreover, the EC50 in [5] is above 100 µM.

On to `CCOC(=O)c1c(-c2ccc(OC)cc2)nc(=O)n(Cc2ccc(C(=O)/C=C(\O)C(=O)O)cc2)c1C(C)C`, for which the IC50 was determined as 3.3 µM in series [1] and 19.2 µM in series [2].

For `Cc1cn([C@H]2C[C@H](N=[N+]=[N-])[C@@H](CO)O2)c(=O)[nH]c1=O` [ZIDOVUDINE], in series [3], the CC50 at 120 h was above 100 µM. The CC50 came out at 39.5 µM in the series on Vero and 56.1 µM with CCRF-CEM.
